Reference: ChEMBL document CHEMBL5058577, “EUbOPEN Chemogenomics Library 2 (Multiplex)” (2022)

Tested on: Fibroblast
Test: Multiplex assay against human fibroblast
Assay type: toxicity, cell-based
Procedure, shortened: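 Cells were classed with CellPathfinder machine-learning gating, first as Hoechst high-intensity objects or normal cells, then (normal cells) as healthy, pyknosed or fragmented nuclei, and finally (pyknosed cells) as mitotic or apoptotic. Staining of live cells at seeding used Hoechst33342, BioTracker Green Microtubule Cytoskeleton Dye, MitoTracker Red and Annexin V Alexa Fluor 680, with imaging on a CQ1 microscope at 37°C and 5% CO2 after compound addition. Tubulin, mitochondrial-mass and membrane-permeability phenotypes are per cents of healthy-nucleus cells.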

[1] = 12 h, 1 µM, compound concentration 1 uM, replicate 1
[2] = 12 h, 1 µM, compound concentration 1 uM, replicate 2
[3] = 12 h, 10 µM, compound concentration 10 uM, replicate 1
[4] = 12 h, 10 µM, compound concentration 10 uM, replicate 2
[5] = 24 h, 1 µM, compound concentration 1 uM, replicate 1
[6] = 24 h, 1 µM, compound concentration 1 uM, replicate 2
[7] = 24 h, 10 µM, compound concentration 10 uM, replicate 1
[8] = 24 h, 10 µM, compound concentration 10 uM, replicate 2
[9] = 48 h, 1 µM, compound concentration 1 uM, replicate 1
[10] = 48 h, 1 µM, compound concentration 1 uM, replicate 2
[11] = 48 h, 10 µM, compound concentration 10 uM, replicate 1
[12] = 48 h, 10 µM, compound concentration 10 uM, replicate 2

`Cl.N=C(N)NC(=O)Cc1c(Cl)cccc1Cl` [GUANFACINE HYDROCHLORIDE] was tested, and the “Population Apoptotic (%)” value [1] was 44%, the “Population Fragmented Nuclei (%)” value [1] was 20% and the “Population Healthy Nuclei (%)” value [1] was 62%. The “Population Hoechst High Intensity Objects (%)” value [1] was 2%, the “Population Membrane Permeable-Phenotype (%)” value [1] was 0% and the “Population Mitochondria Different-Phenotype (%)” value [1] was 4%. For the same compound, the “Population Mitotic Cells (%)” value [1] was 55%, the “Population Normal (%)” value [1] was 97% and the “Population Pyknosed Nuclei (%)” value [1] was 16%. The “Population Tubulin-Different-Phenotype (%)” value [1] was 32%, the “Total Cell Count” value [1] was 167 and the “Population Apoptotic (%)” value [2] was 28%. The “Population Fragmented Nuclei (%)” value [2] was 23%, the “Population Healthy Nuclei (%)” value [2] was 45% and the “Population Membrane Permeable-Phenotype (%)” value [2] was 3%. For the same compound, the “Population Mitochondria Different-Phenotype (%)” value [2] was 7%, the “Population Mitotic Cells (%)” value [2] was 71% and the “Population Pyknosed Nuclei (%)” value [2] was 31%. The “Population Tubulin-Different-Phenotype (%)” value [2] was 46%, the “Total Cell Count” value [2] was 149 and the “Population Apoptotic (%)” value [3] was 66%. The “Population Fragmented Nuclei (%)” value [3] was 16%, the “Population Healthy Nuclei (%)” value [3] was 68% and the “Population Hoechst High Intensity Objects (%)” value [3] was 0%. For the same compound, the “Population Membrane Permeable-Phenotype (%)” value [3] was 1%, the “Population Mitochondria Different-Phenotype (%)” value [3] was 5% and the “Population Mitotic Cells (%)” value [3] was 33%. For the same compound, the “Population Normal (%)” value [3] was 99%, the “Population Pyknosed Nuclei (%)” value [3] was 15% and the “Population Tubulin-Different-Phenotype (%)” value [3] was 24%. The “Total Cell Count” value [3] was 139, the “Population Apoptotic (%)” value [4] was 35% and the “Population Fragmented Nuclei (%)” value [4] was 22%. The “Population Healthy Nuclei (%)” value [4] was 47%, the “Population Hoechst High Intensity Objects (%)” value [4] was 10% and the “Population Membrane Permeable-Phenotype (%)” value [4] was 5%. For the same compound, the “Population Mitotic Cells (%)” value [4] was 64%, the “Population Normal (%)” value [4] was 89% and the “Population Pyknosed Nuclei (%)” value [4] was 29%. The “Population Tubulin-Different-Phenotype (%)” value [4] was 46%, the “Total Cell Count” value [4] was 127 and the “Population Apoptotic (%)” value [5] was 58%. For the same compound, the “Population Fragmented Nuclei (%)” value [5] was 22%, the “Population Healthy Nuclei (%)” value [5] was 62% and the “Population Hoechst High Intensity Objects (%)” value [5] was 1%. The “Population Membrane Permeable-Phenotype (%)” value [5] was 0%, the “Population Mitochondria Different-Phenotype (%)” value [5] was 5% and the “Population Mitotic Cells (%)” value [5] was 41%. The “Population Normal (%)” value [5] was 98%, the “Population Pyknosed Nuclei (%)” value [5] was 14% and the “Population Tubulin-Different-Phenotype (%)” value [5] was 26%. The “Total Cell Count” value [5] was 169, the “Population Apoptotic (%)” value [6] was 45% and the “Population Fragmented Nuclei (%)” value [6] was 23%. The “Population Healthy Nuclei (%)” value [6] was 46%, the “Population Hoechst High Intensity Objects (%)” value [6] was 6% and the “Population Membrane Permeable-Phenotype (%)” value [6] was 12%. The “Population Mitochondria Different-Phenotype (%)” value [6] was 8%, the “Population Mitotic Cells (%)” value [6] was 54% and the “Population Normal (%)” value [6] was 93%. For the same compound, the “Population Pyknosed Nuclei (%)” value [6] was 30%, the “Population Tubulin-Different-Phenotype (%)” value [6] was 50% and the “Total Cell Count” value [6] was 130. For the same compound, the “Population Apoptotic (%)” value [7] was 63%, the “Population Fragmented Nuclei (%)” value [7] was 17% and the “Population Healthy Nuclei (%)” value [7] was 68%. The “Population Hoechst High Intensity Objects (%)” value [7] was 1%, the “Population Membrane Permeable-Phenotype (%)” value [7] was 0% and the “Population Mitochondria Different-Phenotype (%)” value [7] was 4%. For the same compound, the “Population Mitotic Cells (%)” value [7] was 36%, the “Population Normal (%)” value [7] was 98% and the “Population Pyknosed Nuclei (%)” value [7] was 14%. For the same compound, the “Population Tubulin-Different-Phenotype (%)” value [7] was 19%, the “Total Cell Count” value [7] was 137 and the “Population Apoptotic (%)” value [8] was 25%. For the same compound, the “Population Fragmented Nuclei (%)” value [8] was 26%, the “Population Healthy Nuclei (%)” value [8] was 55% and the “Population Hoechst High Intensity Objects (%)” value [8] was 4%. For the same compound, the “Population Membrane Permeable-Phenotype (%)” value [8] was 13%, the “Population Mitochondria Different-Phenotype (%)” value [8] was 3% and the “Population Mitotic Cells (%)” value [8] was 75%. For the same compound, the “Population Normal (%)” value [8] was 95%, the “Population Pyknosed Nuclei (%)” value [8] was 18% and the “Population Tubulin-Different-Phenotype (%)” value [8] was 58%. The “Total Cell Count” value [8] was 114, the “Population Apoptotic (%)” value [9] was 61% and the “Population Fragmented Nuclei (%)” value [9] was 25%. The “Population Healthy Nuclei (%)” value [9] was 63%, the “Population Hoechst High Intensity Objects (%)” value [9] was 1% and the “Population Membrane Permeable-Phenotype (%)” value [9] was 0%. For the same compound, the “Population Mitochondria Different-Phenotype (%)” value [9] was 6%, the “Population Mitotic Cells (%)” value [9] was 38% and the “Population Normal (%)” value [9] was 98%. For the same compound, the “Population Pyknosed Nuclei (%)” value [9] was 11%, the “Population Tubulin-Different-Phenotype (%)” value [9] was 32% and the “Total Cell Count” value [9] was 162. For the same compound, the “Population Apoptotic (%)” value [10] was 50%, the “Population Fragmented Nuclei (%)” value [10] was 33% and the “Population Healthy Nuclei (%)” value [10] was 45%. For the same compound, the “Population Hoechst High Intensity Objects (%)” value [10] was 3%, the “Population Membrane Permeable-Phenotype (%)” value [10] was 4% and the “Population Mitochondria Different-Phenotype (%)” value [10] was 11%. For the same compound, the “Population Mitotic Cells (%)” value [10] was 50%, the “Population Normal (%)” value [10] was 96% and the “Population Pyknosed Nuclei (%)” value [10] was 21%. For the same compound, the “Population Tubulin-Different-Phenotype (%)” value [10] was 57%, the “Total Cell Count” value [10] was 145 and the “Population Apoptotic (%)” value [11] was 66%. The “Population Fragmented Nuclei (%)” value [11] was 22%, the “Population Healthy Nuclei (%)” value [11] was 67% and the “Population Hoechst High Intensity Objects (%)” value [11] was 1%. For the same compound, the “Population Membrane Permeable-Phenotype (%)” value [11] was 1%, the “Population Mitochondria Different-Phenotype (%)” value [11] was 6% and the “Population Mitotic Cells (%)” value [11] was 33%. The “Population Normal (%)” value [11] was 98%, the “Population Pyknosed Nuclei (%)” value [11] was 10% and the “Population Tubulin-Different-Phenotype (%)” value [11] was 24%. The “Total Cell Count” value [11] was 142, the “Population Apoptotic (%)” value [12] was 45% and the “Population Fragmented Nuclei (%)” value [12] was 39%. For the same compound, the “Population Healthy Nuclei (%)” value [12] was 41%, the “Population Hoechst High Intensity Objects (%)” value [12] was 6% and the “Population Membrane Permeable-Phenotype (%)” value [12] was 8%. The “Population Mitochondria Different-Phenotype (%)” value [12] was 2%, the “Population Mitotic Cells (%)” value [12] was 54% and the “Population Normal (%)” value [12] was 93%. The “Population Pyknosed Nuclei (%)” value [12] was 19%, the “Population Tubulin-Different-Phenotype (%)” value [12] was 67% and the “Total Cell Count” value [12] was 120.
